Results reported in ChEMBL document CHEMBL1156261, “Evaluation of substituted N,N'-diarylsulfonamides as activators of the tumor cell specific M2 isoform of pyruvate kinase” (J Med Chem, 2010).
Calls of active or inactive are those of the source. No rule for the calls is given here.

What was measured:
[1] = target: Pyruvate kinase PKLR (Homo sapiens) (UniProt P30613); experiment: Activation of PKR assessed as pyruvate formation by fluorescent pyruvate kinase-lactate dehydrogenase coupled assay relative to control; design: concentration or dose not given beside the values
[2] = target: Pyruvate kinase PKLR (Homo sapiens) (UniProt P30613); experiment: Activation of PKR assessed as ATP product formation by luminescent pyruvate kinase-luciferase coupled assay relative to control; design: concentration or dose not given beside the values
In short: (§1)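 Luciferase-coupled ATP production assay run as for PKM2: imidazole pH 7.2 buffer with KCl, MgCl2, Tween 20 and BSA, 0.1 mM ADP, 0.5 mM PEP, 1 h at r.t., Kinase-Glo luminescence. Enzyme final concentrations were PKM1 1 nM, PKL 0.1 nM, PKR 0.1 nM. % activation normalized to DMSO (neutral) and no-enzyme controls.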

[3] = target: Pyruvate kinase PKLR (Homo sapiens) (UniProt P30613); experiment: Activation of PKL assessed as pyruvate formation by fluorescent pyruvate kinase-lactate dehydrogenase coupled assay relative to control; design: concentration or dose not given beside the values
[4] = target: Pyruvate kinase PKLR (Homo sapiens) (UniProt P30613); experiment: Activation of PKL assessed as ATP product formation by luminescent pyruvate kinase-luciferase coupled assay relative to control; design: concentration or dose not given beside the values; in short: as §1
Pyruvate kinase PKM [5] = target: T1, Pyruvate kinase PKM (Homo sapiens, UniProt P14618); experiment: Activation of PKM2 assessed as ATP product formation at 57 uM by luminescent pyruvate kinase-luciferase coupled assay relative to fructose-1,6-bis-phosphate
In short: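 Recombinant human PKM2 (0.1 nM final) in 50 mM imidazole pH 7.2, 50 mM KCl, 7 mM MgCl2, 0.01% Tween 20, 0.05% BSA; 0.1 mM ADP, 0.5 mM PEP; 1 h at r.t., then Kinase-Glo luciferase read of ATP formed. Activation % = (c−n)/(n−i)×100 against DMSO and no-enzyme controls; 100% ≈ 2-fold over basal signal. Max response taken at 57 μM; three separate experiments.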

Pyruvate kinase PKM [6] = target: T1, Pyruvate kinase PKM; experiment: Activation of PKM1 assessed as pyruvate formation by fluorescent pyruvate kinase-lactate dehydrogenase coupled assay
Pyruvate kinase PKM [7] = target: T1, Pyruvate kinase PKM; experiment: Activation of PKM1 assessed as ATP product formation by luminescent pyruvate kinase-luciferase coupled assay; in short: as §1

Chain of Pyruvate kinase PKLR (Homo sapiens) (P30613 whole entry, looked up): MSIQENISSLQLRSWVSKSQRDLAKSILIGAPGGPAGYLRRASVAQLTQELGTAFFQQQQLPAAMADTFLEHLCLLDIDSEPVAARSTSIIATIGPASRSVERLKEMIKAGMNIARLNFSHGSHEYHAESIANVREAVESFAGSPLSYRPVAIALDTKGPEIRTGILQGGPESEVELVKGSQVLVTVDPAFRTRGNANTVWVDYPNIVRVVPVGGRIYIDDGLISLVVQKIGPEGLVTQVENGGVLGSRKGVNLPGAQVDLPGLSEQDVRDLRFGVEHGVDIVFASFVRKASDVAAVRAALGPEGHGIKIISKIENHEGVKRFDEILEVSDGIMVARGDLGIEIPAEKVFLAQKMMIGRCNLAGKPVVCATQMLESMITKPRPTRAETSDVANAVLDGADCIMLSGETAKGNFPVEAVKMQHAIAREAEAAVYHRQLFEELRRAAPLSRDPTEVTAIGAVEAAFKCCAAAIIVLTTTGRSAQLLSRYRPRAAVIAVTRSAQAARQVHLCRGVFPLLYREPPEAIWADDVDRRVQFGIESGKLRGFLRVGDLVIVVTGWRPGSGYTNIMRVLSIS
T1 sequence (P14618 2-531 limits assumed): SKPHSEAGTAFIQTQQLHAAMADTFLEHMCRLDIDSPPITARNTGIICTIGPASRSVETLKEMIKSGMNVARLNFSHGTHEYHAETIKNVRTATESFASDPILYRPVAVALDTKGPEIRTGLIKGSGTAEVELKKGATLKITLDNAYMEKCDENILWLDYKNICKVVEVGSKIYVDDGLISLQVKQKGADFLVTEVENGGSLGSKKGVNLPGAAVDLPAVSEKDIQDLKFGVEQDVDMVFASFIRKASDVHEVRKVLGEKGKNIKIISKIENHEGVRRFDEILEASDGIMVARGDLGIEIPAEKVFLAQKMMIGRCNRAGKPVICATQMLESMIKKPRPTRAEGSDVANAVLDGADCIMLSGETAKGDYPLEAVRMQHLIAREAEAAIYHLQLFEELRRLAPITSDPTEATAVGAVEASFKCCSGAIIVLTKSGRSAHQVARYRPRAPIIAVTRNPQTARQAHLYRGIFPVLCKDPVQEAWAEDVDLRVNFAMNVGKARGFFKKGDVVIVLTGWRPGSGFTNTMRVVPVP

Compound	Activity [1] [%]	Activity [2] [%]	Activity [3] [%]	Activity [4] [%]	Activity (Pyruvate kinase PKM [5]) [%]	Activity (Pyruvate kinase PKM [6])	Activity (Pyruvate kinase PKM [7])
O=S(=O)(c1ccc2c(c1)OCCO2)N1CCN(S(=O)(=O)c2c(F)ccc(O)c2F)CC1	< 30	< 30	< 30	< 30	95.3	inactive	inactive
O=S(=O)(c1ccc(F)cc1)N1CCN(S(=O)(=O)c2ccc3c(c2)OCCO3)CC1	< 30	< 30	< 30	< 30	–	inactive	inactive
COc1ccc(S(=O)(=O)N2CCN(S(=O)(=O)c3c(F)cccc3F)CC2)cc1	< 30	< 30	< 30	< 30	102	inactive	inactive
Cn1ccc2cc(S(=O)(=O)N3CCN(S(=O)(=O)c4c(F)cccc4F)CC3)ccc21	< 30	< 30	< 30	< 30	91.1	inactive	inactive
O=S(=O)(c1ccc2c(c1)OCCO2)C1CCN(S(=O)(=O)c2c(F)cccc2F)CC1	< 30	< 30	< 30	< 30	110	inactive	inactive
O=S(=O)(c1ccc2ccccc2c1)N1CCN(S(=O)(=O)c2c(F)cccc2F)CC1	< 30	< 30	< 30	< 30	138	inactive	inactive
O=S(=O)(c1ccc2c(c1)OCO2)N1CCN(S(=O)(=O)c2c(F)cccc2F)CC1	< 30	< 30	< 30	< 30	61	inactive	inactive
O=C1CN(S(=O)(=O)c2c(F)cccc2F)CCN1S(=O)(=O)c1ccc2c(c1)OCCO2	< 30	< 30	< 30	< 30	105	inactive	inactive
O=S(=O)(NCCCCCNS(=O)(=O)c1c(F)cccc1F)c1ccc2c(c1)OCCO2	< 30	< 30	< 30	< 30	114	inactive	inactive
O=S(=O)(c1cccc(C(F)(F)F)c1)N1CCN(S(=O)(=O)c2ccc3c(c2)OCCO3)CC1	< 30	< 30	< 30	< 30	39.3	inactive	inactive
COc1ccc(S(=O)(=O)N2CCN(S(=O)(=O)c3ccc(OC)cc3)CC2)cc1	< 30	< 30	< 30	< 30	87.6	inactive	inactive
C[C@H]1CN(S(=O)(=O)c2c(F)cccc2F)CCN1S(=O)(=O)c1ccc2c(c1)OCCO2	< 30	< 30	< 30	< 30	109	inactive	inactive
COc1cccc(S(=O)(=O)N2CCN(S(=O)(=O)c3ccc4c(c3)OCCO4)CC2)c1	< 30	< 30	< 30	< 30	90	inactive	inactive
O=S(=O)(c1ccc(Cl)cc1)N1CCN(S(=O)(=O)c2ccc3c(c2)OCCO3)CC1	< 30	< 30	< 30	< 30	–	inactive	inactive
